Experiments:
[1] = biological target: T1, Angiotensin-converting enzyme (Oryctolagus cuniculus, UniProt P12822); assay: Inhibition of rabbit lung angiotensin I converting enzyme (ACE) using hippuryl-histidyl-leucine as substrate; conditions: read-out: I50
T1 sequence (P12822 whole entry): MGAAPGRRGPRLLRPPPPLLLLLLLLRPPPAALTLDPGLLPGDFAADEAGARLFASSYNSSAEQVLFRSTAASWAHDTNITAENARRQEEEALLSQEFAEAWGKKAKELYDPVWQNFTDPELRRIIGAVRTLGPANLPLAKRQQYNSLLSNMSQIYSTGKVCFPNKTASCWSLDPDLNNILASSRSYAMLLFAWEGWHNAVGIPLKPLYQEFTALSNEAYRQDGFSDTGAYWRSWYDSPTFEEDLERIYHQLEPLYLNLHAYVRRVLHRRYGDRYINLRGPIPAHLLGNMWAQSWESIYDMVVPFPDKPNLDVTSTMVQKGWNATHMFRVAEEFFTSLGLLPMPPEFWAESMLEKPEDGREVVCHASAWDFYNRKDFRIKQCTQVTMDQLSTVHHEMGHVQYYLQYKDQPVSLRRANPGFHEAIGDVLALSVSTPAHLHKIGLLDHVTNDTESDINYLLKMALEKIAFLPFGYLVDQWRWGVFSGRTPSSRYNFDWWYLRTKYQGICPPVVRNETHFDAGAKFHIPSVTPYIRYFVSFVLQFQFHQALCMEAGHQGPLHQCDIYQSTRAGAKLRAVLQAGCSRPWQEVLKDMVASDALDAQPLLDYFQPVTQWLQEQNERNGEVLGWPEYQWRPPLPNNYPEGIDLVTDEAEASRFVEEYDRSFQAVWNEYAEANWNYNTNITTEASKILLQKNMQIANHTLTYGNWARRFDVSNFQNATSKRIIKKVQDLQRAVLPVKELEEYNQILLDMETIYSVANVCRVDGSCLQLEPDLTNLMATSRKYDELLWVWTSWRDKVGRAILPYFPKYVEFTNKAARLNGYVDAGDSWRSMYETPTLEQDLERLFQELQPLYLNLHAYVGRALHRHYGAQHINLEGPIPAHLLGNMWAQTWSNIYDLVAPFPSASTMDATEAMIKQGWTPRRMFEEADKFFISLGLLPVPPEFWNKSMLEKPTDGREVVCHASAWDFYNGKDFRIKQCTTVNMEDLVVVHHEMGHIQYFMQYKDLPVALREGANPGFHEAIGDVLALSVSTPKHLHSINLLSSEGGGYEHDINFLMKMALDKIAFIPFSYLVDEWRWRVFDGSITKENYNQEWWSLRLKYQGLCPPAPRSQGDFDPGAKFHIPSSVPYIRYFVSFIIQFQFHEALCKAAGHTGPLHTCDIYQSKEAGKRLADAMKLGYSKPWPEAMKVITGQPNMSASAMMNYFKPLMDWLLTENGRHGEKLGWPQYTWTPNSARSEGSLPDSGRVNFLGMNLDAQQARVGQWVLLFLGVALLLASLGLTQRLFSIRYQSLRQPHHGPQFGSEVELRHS

[2] = biological target: T2, Angiotensin-converting enzyme (Rattus norvegicus) (UniProt P47820); assay: In vivo dose required to produce 50% inhibition against angiotensin I in normotensive rat after intravenous administration; format: functional, organism-based
T2 sequence (whole entry): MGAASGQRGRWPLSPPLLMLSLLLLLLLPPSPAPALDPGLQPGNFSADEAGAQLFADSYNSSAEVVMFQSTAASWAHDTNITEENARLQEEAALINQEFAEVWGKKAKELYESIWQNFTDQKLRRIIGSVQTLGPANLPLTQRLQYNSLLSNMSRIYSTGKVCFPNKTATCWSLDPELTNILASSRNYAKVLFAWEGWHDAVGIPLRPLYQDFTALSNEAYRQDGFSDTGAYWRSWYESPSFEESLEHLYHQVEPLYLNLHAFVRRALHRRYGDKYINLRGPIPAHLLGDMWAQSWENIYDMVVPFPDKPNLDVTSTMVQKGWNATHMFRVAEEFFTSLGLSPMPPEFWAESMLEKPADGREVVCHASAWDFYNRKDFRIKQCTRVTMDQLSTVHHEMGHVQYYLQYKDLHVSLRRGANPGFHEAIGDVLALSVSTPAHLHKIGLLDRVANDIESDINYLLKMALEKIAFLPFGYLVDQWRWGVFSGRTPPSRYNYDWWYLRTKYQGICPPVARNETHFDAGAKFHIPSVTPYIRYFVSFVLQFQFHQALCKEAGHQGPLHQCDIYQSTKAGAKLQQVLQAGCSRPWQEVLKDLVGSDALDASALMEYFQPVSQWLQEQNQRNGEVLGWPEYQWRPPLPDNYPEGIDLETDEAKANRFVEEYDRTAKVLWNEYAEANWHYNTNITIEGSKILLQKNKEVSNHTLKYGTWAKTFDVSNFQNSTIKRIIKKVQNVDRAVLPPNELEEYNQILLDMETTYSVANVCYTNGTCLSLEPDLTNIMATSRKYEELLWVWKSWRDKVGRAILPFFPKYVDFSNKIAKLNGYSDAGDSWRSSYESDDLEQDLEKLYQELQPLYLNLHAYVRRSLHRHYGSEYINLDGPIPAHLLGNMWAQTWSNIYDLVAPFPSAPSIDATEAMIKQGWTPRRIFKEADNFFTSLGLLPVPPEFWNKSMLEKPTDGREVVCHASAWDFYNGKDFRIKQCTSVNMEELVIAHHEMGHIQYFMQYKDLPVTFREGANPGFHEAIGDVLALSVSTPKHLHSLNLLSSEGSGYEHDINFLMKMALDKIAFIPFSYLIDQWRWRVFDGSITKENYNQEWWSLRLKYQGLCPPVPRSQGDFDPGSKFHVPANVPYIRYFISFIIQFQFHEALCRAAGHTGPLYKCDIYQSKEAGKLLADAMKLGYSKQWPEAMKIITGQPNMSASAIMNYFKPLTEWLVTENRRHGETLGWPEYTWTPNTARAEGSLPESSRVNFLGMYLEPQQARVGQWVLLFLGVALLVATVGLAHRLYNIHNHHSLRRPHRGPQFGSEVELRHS
Summary of the method: (§1)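 Conscious, unrestrained male Sprague-Dawley rats (225–275 g) with indwelling aortic and vena caval catheters, recovered ≥2 weeks. […] Compound given iv in 0.1 mL water or 5% NaHCO3, responses followed up to 70 min. Maximum % inhibition is the mean of four rats per dose; ED50 interpolated from plots of ≥3 doses.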

[3] = biological target: T2, Angiotensin-converting enzyme (Rattus norvegicus); assay: In vivo oral activity in normotensive rat and percent maximal inhibition of the angiotensin I pressor response; format: functional, organism-based
Summary of the method: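 Catheterized conscious, unrestrained male Sprague-Dawley rats (225–275 g), recovered ≥2 weeks. […] Oral dose in 0.1 mL water, 5% NaHCO3 or 1% agar suspension. Aortic pressure read by transducer for up to 280 min. Maximum % inhibition is the mean of four animals per dose.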

[4] = biological target: T2, Angiotensin-converting enzyme (Rattus norvegicus); assay: In vivo dose required to produce 50% inhibition against angiotensin I (AI) in normotensive rat after intravenous administration; format: functional, organism-based; summary of the method: as §1

| SMILES | IC50 [1] | ED50 [2] | inhibition [3] | ED50 [4] |
| --- | --- | --- | --- | --- |
| NCCCC[C@H](OP(=O)(O)CCCCc1ccccc1)C(=O)N1C[C@H](F)C[C@H]1C(=O)O | 320 nM |  |  |  |
| NCCCC[C@H](OP(=O)(O)CCCCc1ccccc1)C(=O)N(CC(=O)O)C1CCCCC1 | 22 nM | 0.106 µmol/kg | 31% |  |
| CSC1(SC)C[C@@H](C(=O)O)N(C(=O)[C@H](CCCCN)OP(=O)(O)CCCCc2ccccc2)C1 | 16 nM | 0.14 µmol/kg | 45% |  |
| NCCCC[C@H](OP(=O)(O)CCCCc1ccccc1)C(=O)N1C[C@H](Sc2ccccc2)C[C@H]1C(=O)O | 2.6 nM | 0.066 µmol/kg | 11% |  |
| NCCCC[C@H](OP(=O)(O)CCCCc1ccccc1)C(=O)N1CC=C[C@H]1C(=O)O | 43 nM | 0.105 µmol/kg | 73% |  |
| NCCCC[C@H](OP(=O)(O)CCCCc1ccccc1)C(=O)N1[C@H](C(=O)O)C[C@@H]2CCC[C@@H]21 | 26 nM |  | 41% | 0.035 µmol/kg |
| NCCCC[C@H](OP(=O)(O)CCCCc1ccccc1)C(=O)N1CC(F)(F)C[C@H]1C(=O)O | 170 nM | 0.162 µmol/kg | 49% |  |
| NCCCC[C@H](OP(=O)(O)CCCCc1ccccc1)C(=O)N1c2ccccc2C[C@H]1C(=O)O | 4.4 nM |  | 13% | < 0.014 µmol/kg |
| NCCCC[C@H](OP(=O)(O)CCCCc1ccccc1)C(=O)N1CCC[C@H]1C(=O)O |  | 0.063 µmol/kg | 90% |  |
| NCCCC[C@H](OP(=O)(O)CCCCc1ccccc1)C(=O)N1C[C@@H](O)C[C@H]1C(=O)O | 25 nM | 0.033 µmol/kg | 69% |  |
| COc1ccc(N(CC(=O)O)C(=O)[C@H](CCCCN)OP(=O)(O)CCCCc2ccccc2)cc1OC | 35 nM | 0.04 µmol/kg | 62% |  |
| NCCCC[C@H](OP(=O)(O)CCCCc1ccccc1)C(=O)N1C[C@@H](F)C[C@H]1C(=O)O | 160 nM |  |  |  |
| NCCCC[C@H](OP(=O)(O)CCCCc1ccccc1)C(=O)N1C[C@@H](c2ccccc2)C[C@H]1C(=O)O | 3.5 nM | 0.037 µmol/kg | 58% |  |
| NCCCC[C@H](OP(=O)(O)CCCCc1ccccc1)C(=O)N1COC[C@H]1C(=O)O | 145 nM | 0.677 µmol/kg |  |  |
| NCCCC[C@H](OP(=O)(O)CCCCc1ccccc1)C(=O)N1C[C@H](c2ccccc2)C[C@H]1C(=O)O | 270 nM |  |  |  |
| CS[C@@H]1C[C@@H](C(=O)O)N(C(=O)[C@H](CCCCN)OP(=O)(O)CCCCc2ccccc2)C1 | 9.3 nM | 0.031 µmol/kg | 16% |  |
| NCCCC[C@H](OP(=O)(O)CCCCc1ccccc1)C(=O)N1CCS[C@H]1C(=O)O | 81 nM | 0.163 µmol/kg | 50% |  |
| NCCCC[C@H](OP(=O)(O)CCCCc1ccccc1)C(=O)N1CC2(C[C@H]1C(=O)O)SCCS2 | 1.5 nM | 0.018 µmol/kg | 51% |  |
| NCCCC[C@H](OP(=O)(O)CCCCc1ccccc1)C(=O)N1C[C@H](C2CCCCC2)C[C@H]1C(=O)O | 31 nM | 0.11 µmol/kg | 15% |  |
| NCCCC[C@H](OP(=O)(O)CCCCc1ccccc1)C(=O)N1[C@H](C(=O)O)C[C@@H]2CCCC[C@@H]21 | 28 nM | 0.1 µmol/kg | 14% |  |
| NCCCC[C@H](OP(=O)(O)CCCCc1ccccc1)C(=O)N(CC(=O)O)c1ccc2c(c1)OCO2 | 24 nM | 0.1 µmol/kg | 69% |  |
| NCCCC[C@H](OP(=O)(O)CCCCc1ccccc1)C(=O)N1C[C@@H](Cc2ccccc2)C[C@H]1C(=O)O | 1 nM | 0.026 µmol/kg | 14% |  |
| COc1ccc(N(CC(=O)O)C(=O)[C@H](CCCCN)OP(=O)(O)CCCCc2ccccc2)cc1 | 39 nM | 0.043 µmol/kg | 40% |  |
| NCCCC[C@H](OP(=O)(O)CCCCc1ccccc1)C(=O)N1C[C@H](O)C[C@H]1C(=O)O | 140 nM | 0.339 µmol/kg |  |  |
| NCCCC[C@H](OP(=O)(O)CCCCc1ccccc1)C(=O)N1C[C@@H](C2CCCCC2)C[C@H]1C(=O)O | 11 nM | 0.06 µmol/kg | 33% |  |
| NCCCC[C@H](OP(=O)(O)CCCCc1ccccc1)C(=O)N1C[C@@H](Sc2ccccc2)C[C@H]1C(=O)O | 3 nM | 0.047 µmol/kg | 15% |  |
| NCCCC[C@H](OP(=O)(O)CCCCc1ccccc1)C(=O)N1CSC[C@H]1C(=O)O | 91 nM | 0.124 µmol/kg | 46% |  |
| CS[C@H]1C[C@@H](C(=O)O)N(C(=O)[C@H](CCCCN)OP(=O)(O)CCCCc2ccccc2)C1 | 9.7 nM | 0.059 µmol/kg | 8% |  |
